Assay results: ChEMBL document CHEMBL1126647, “Fluorine-18-labeled progestin ketals: synthesis and target tissue uptake selectivity of potential imaging agents for receptor-positive breast tumors” (J Med Chem, 1993)

Tests used:
[1] = Partition coefficient (logP); assay type: physicochemical; conditions: octanol/water
How it was run: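 Octanol/water partition measured as log P by the Minick method. For some reference progestins, log P was also measured by shake flask.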

[2] = molecular target: T1, Mineralocorticoid receptor (Rattus norvegicus) (UniProt P22199); test: Relative binding affinity (RBA) for mineralocorticoid receptor compared to aldosterone
T1 sequence (whole entry): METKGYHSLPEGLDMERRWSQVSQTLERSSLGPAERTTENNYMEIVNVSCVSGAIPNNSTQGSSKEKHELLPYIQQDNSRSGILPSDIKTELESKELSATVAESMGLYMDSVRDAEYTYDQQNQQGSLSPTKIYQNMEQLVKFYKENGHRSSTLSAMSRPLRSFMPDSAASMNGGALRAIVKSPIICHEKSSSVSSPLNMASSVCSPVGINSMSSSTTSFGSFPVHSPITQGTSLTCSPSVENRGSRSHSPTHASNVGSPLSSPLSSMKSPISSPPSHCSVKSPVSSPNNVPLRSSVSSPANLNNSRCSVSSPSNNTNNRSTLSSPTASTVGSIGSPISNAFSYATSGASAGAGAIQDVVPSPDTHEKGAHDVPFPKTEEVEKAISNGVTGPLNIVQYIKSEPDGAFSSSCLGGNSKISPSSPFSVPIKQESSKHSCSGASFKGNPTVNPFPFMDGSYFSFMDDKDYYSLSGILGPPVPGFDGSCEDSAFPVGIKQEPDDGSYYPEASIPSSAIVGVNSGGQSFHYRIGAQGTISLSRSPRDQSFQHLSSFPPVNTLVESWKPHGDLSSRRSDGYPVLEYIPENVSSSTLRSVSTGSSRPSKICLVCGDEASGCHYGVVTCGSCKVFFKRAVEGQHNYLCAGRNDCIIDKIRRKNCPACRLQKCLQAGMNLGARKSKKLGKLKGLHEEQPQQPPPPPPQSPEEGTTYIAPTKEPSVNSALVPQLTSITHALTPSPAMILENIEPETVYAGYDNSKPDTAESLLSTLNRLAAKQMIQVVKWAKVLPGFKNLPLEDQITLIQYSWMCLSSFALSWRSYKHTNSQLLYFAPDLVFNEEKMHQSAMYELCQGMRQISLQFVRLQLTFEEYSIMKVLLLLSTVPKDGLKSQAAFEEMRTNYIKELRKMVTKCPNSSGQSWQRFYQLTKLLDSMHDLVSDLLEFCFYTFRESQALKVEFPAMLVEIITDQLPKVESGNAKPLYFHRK

[3] = molecular target: T2, Progesterone receptor (Rattus norvegicus) (UniProt Q63449); test: Relative binding affinity for progesterone receptor compared to R5020
T2 sequence (whole entry): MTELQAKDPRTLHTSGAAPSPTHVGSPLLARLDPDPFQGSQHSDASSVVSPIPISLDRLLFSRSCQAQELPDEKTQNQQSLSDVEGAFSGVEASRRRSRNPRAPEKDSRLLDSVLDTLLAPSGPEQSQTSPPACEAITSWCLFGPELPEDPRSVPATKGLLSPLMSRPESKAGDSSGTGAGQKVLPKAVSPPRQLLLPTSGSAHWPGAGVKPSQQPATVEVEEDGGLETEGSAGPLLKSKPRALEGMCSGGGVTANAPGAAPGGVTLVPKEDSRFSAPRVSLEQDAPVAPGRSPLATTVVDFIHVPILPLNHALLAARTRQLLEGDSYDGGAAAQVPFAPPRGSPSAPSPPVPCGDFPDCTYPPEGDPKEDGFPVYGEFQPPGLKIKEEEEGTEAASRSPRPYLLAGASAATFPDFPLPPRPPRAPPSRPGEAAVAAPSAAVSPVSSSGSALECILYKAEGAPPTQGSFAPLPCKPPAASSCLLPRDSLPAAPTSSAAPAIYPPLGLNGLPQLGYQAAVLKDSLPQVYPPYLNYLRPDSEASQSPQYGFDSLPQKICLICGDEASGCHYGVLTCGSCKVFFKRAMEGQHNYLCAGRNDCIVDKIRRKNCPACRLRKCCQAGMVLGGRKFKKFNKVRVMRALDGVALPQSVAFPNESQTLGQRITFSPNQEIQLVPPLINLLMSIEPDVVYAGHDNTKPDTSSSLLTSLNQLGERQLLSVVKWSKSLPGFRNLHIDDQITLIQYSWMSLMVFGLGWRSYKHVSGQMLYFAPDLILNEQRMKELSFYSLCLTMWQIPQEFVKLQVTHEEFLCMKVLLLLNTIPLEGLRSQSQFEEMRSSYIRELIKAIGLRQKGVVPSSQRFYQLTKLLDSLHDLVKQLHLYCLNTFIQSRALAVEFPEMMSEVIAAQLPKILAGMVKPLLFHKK

[4] = molecular target: T2, Progesterone receptor (Rattus norvegicus); test: Tissue distribution in uterus/muscle 1 hr after [18F]4 injection into estrogen-primed immature rats at normal dose; assay type: functional, tissue-based
How it was run: (§1)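 Female Sprague-Dawley rats, 23 days old, primed with estradiol 5 μg s.c. in 20% ethanol/sunflower oil on two days and used 24 h later. Under ether, they received 51 μCi tracer (30 Ci/mmol) iv via the tail vein in 0.1 mL 10% ethanol/saline. Killed by decapitation at 1 h; tissues weighed and gamma-counted. Results as %ID/g or tissue ratios, mean ± SD, n = 5.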

[5] = molecular target: T2, Progesterone receptor (Rattus norvegicus); test: Tissue distribution in uterus 1 hr after [18F]4 injection into estrogen-primed immature rats at normal dose; assay type: functional, tissue-based; how it was run: as §1
[6] = molecular target: T2, Progesterone receptor (Rattus norvegicus); test: Tissue distribution in kidney 1 hr after [18F]4 injection into estrogen-primed immature rats at normal dose; assay type: functional, tissue-based; how it was run: as §1
[7] = molecular target: T2, Progesterone receptor (Rattus norvegicus); test: Tissue distribution in muscle 1 hr after [18F]4 injection into estrogen-primed immature rats at normal dose; assay type: functional, tissue-based; how it was run: as §1

Structure (SMILES)	logP [1]	relative binding affinity (RBA) [2]	relative binding affinity (RBA) [3]	Injected dose/g [4] [%]	Injected dose/g [5] [%]	Injected dose/g [6] [%]	Injected dose/g [7] [%]
CCC(=O)[C@@]1(C)CC[C@H]2[C@@H]3CCC4=CC(=O)CCC4=C3CC[C@@]21C [PROMEGESTONE]	4.05	0.93	100	–	–	–	–
C[C@]1(c2ccc(F)cc2)O[C@@H]2CC3C4CCC5=CC(=O)CC[C@@H]5C4CC[C@]3(C)[C@]2(C(=O)CO)O1 (stereo partly specified)	4.84	–	1.3	–	–	–	–
CC(=O)[C@H]1CC[C@H]2[C@@H]3CCC4=CC(=O)CC[C@]4(C)[C@H]3CC[C@]12C	–	–	13	–	–	–	–
CC[C@@H]1C[C@H]2[C@@H]3CCC4=CC(=O)CC[C@@H]4[C@H]3CC[C@]2(C)[C@H]1C(=O)CF	4.66	3.2	700	16	6.43	1.05	0.42
CC[C@@H]1C[C@H]2[C@@H]3CCC4=CC(=O)CC[C@@H]4[C@H]3CC[C@]2(C)[C@H]1C(=O)CO	4.01	0.92	200	–	–	–	–
